# High-throughput results as filed in PubChem BioAssay.
# Most compounds without a hit are left out; they make up all but 1.6% or so of the library.
# MsrA inhibitor – bovine MsrA enzyme inhibitors, primary screen, biochemical, absorbance, HTS; inhibition, % at 15.5 µM; Methionine sulfoxide reductase A (Bos taurus); purified bovine MsrA, absorbance read-out; actives 0.75% (n = 360,000); in the data active means inhibition above about 4.5%;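 further: 0% = vehicle wells with enzyme and 100% = reference inhibitor wells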
# bovine MsrA act – bovine MsrA enzyme activators, primary screen, biochemical, absorbance, HTS. Methionine sulfoxide reductase A (Bos taurus). purified bovine MsrA, absorbance read-out. activation, % at 10.6 µM. actives 0.3% (n = 360,000). AID 602163, 2012; in the data active means activation above about 7.5%;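 further: 0% = vehicle and 100% = reference activator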
# p-CIP stab down – p/CIP-EGFP fusion destabilizers, primary screen, fluorescence, F442A cells; 16 h; decrease of EGFP signal, % at 10 µM; actives 0.01% (n = 290,000);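 active means EGFP signal decrease of at least 30% at 10 µM or well 3 SD below plate mean, unless failing retest; inactive means the rest, including hits failing retest or dose response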
# SKN-1 inh – suppressors of acrylamide-induced Pgst-4::GFP reporter in worms, primary screen, SKN-1 inhibitor project, whole organism, uHTS, GFP/RFP fluorescence ratio, strain VP596; C. elegans VP596 Pgst-4::GFP/RFP ratio, 24 h; inhibition, % at 21.8 µM; actives 0.49% (n = 360,000);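 active means interference check ratio from 0.5 to 1.5 plus GFP to RFP signal ratio inhibition reaching or exceeding a fixed threshold, cut at about 30% in these data, passing the limit was not always enough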
# MT1-MMP act inh – blockers of MT1-MMP proenzyme processing, primary screen, HT1080 RFP-PRO-GFP cells, GFP/RFP fluorescence; Matrix metalloproteinase-14 (Homo sapiens), P50281; GFP/RFP ratio fluorescence, overnight; percent of plate control window, DMSO zero; GFP/RFP ratio change, % at 20 µM; actives 0.061% (n = 360,000); AID 651647, 2012;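 active means GFP/RFP ratio change of at least 30% with cell ATP level not reduced by more than half and red fluorescence within 50% of control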
#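 system = RFP-PRO-GFP reporter HT1080 cells | dosing = 20 µM single dose, 1% DMSO | timing = overnight cell settling, then overnight compound exposure, 37 °C, 5% CO2 | read-out basis = GFP/RFP fluorescence ratio | controls = DMSO and RFP-L50D-GFP cell wells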
# Starred values were filed as active, the others as inactive; . = no result shown.
SMILES,MsrA inhibitor,bovine MsrA act,p-CIP stab down,SKN-1 inh,MT1-MMP act inh
CCOc1ccccc1NC(=O)Cn1c(=O)oc2cc(Cl)ccc21,0,0,6,35*,-1
CC1=N/C(=C\c2ccc([N+](=O)[O-])cc2)C(=O)N1c1ccc(C)c(Cl)c1,1,.,.,.,.
CCOC(=O)C1=C(CSc2nc(CC)c(C)cc2C#N)OC(N)=C(C#N)C1c1ccccc1 (stereo not drawn),1,-6,2,8,-26
CCOC(=O)c1ccc2c(c1)nc(SCC(=O)c1cc3ccccc3o1)n2CC,1,1,2,52*,-40
CC(=O)C1C(=O)c2c(cccc2[N+](=O)[O-])C1=Nc1ccccc1C (stereo not drawn),1,.,3,.,.
CN1c2ccsc2C(O)=C(C(=S)Nc2ccccc2)S1(=O)=O,4,-10,-5,24,9
C=CCNc1nc(NCCN2CCOCC2)nc(N2CCOCC2)n1,-2,-5,1,35*,-4
CC(C)NC[C@@H](O)c1ccc(O)c(O)c1,-1,-6,0,-14,1
CN1CCN(c2ccc(NC(=O)c3ccc(Oc4ccccc4)cc3)cc2)CC1,-1,-1,-13,37*,5
Nc1[nH]c(C(=O)c2ccc(Br)cc2)c(-c2ccc(Cl)cc2)c1C(=O)NCCc1c[nH]c2ccccc12,0,.,.,.,.
COC(=O)C1=C(C)N(Cc2ccc(Cl)cc2)C(=S)NC1c1ccc(Cl)cc1 (stereo not drawn),0,.,.,.,.
O=C(Nc1nc(-c2ccc(Cl)s2)cs1)c1cccs1,0,-3,-5,48*,-41
O=C(CN1C(=O)N/C(=C\c2ccccc2OCc2ccc(C(=O)O)cc2)C1=O)Nc1ccc(F)cc1,4.7*,-8,4,1,3
COC(=O)C1=C(C)N(Cc2ccc(Br)cc2)C(=S)NC1c1cccc(F)c1 (stereo not drawn),1,.,.,.,.
COC(=O)[C@]12C[C@H](CC(=O)NCCC(C)C)C(=O)N(Cc3ccc4c(c3)OCO4)C1=C[C@H](C(C)(C)C)O[C@@H]2C,0,.,.,.,.
O=C(NC(=S)Nc1ccc(CN2CCCCC2)cc1)c1cc2ccccc2o1,1,-3,-2,73*,4
Cc1cc(Oc2cccnc2)ccc1NC(=O)Cc1c(C)[nH]c2ccccc12,0,.,.,.,.
CC(=O)Nc1cc2c(cc1[N+](=O)[O-])OCCO2,4.6*,0,13,-2,-2
Cc1ccc(CN2CC=CS2(=O)=O)cc1,-1,.,.,.,.
CN(C)CCCNc1cc(C(C)(C)C)nc2c(-c3ccc(Cl)cc3)cnn12,1,-2,2,41*,-7
Cc1ccc(C(=O)Nc2scc(-c3ccccc3)c2C(=O)O)o1,4.6*,-6,4,6,0
O=C(c1ccc(F)cc1)C1CCN(CCCn2c(=O)[nH]c3ccccc32)CC1,1,.,.,.,.
COc1ccc(/C=N/NC(=S)NC2CCS(=O)(=O)C2)cc1OC (stereo not drawn),6.0*,-6,-14,10,-5
Cc1nn(-c2ccccc2)c(N2CCCC2)c1/C=N/NC(=O)c1cc(-c2ccccc2)nc2ccccc12,4.6*,-5,-19,18,-10
COC(=O)c1ccc(OCC(O)CNC2CCCC2)cc1 (stereo not drawn),-1,-3,-7,6,-3
SMILES,MsrA inhibitor,bovine MsrA act,p-CIP stab down,SKN-1 inh,MT1-MMP act inh
Clc1ccc(-c2cc(CSc3cccc(Cl)c3)on2)cc1,0,-11,-14,60*,5
Cc1nnc(SCC(=O)NCCN2C(=O)CSC2=O)n1-c1ccccc1,-1,-8,-12,-3,1
O=C1CC(NNC(=O)c2ccc(Br)cc2)C(=O)N1 (stereo not drawn),0,-3,-6,43*,2
Clc1ccc(C#Cc2cccnc2)cc1,2,-6,.,75*,-1
COC(=O)c1ccc2nc(-c3ccc(C)cc3)c(Cc3cccc(F)c3)n2c1,-1,-1,.,41*,-7
C=CCSc1nnc(-c2ccc(Cl)cc2Cl)o1,-1,-12,-15,86*,.
